VIM-2 inh = inhibitors of Pseudomonas aeruginosa VIM-2 metallo-beta-lactamase; hit rate 0.89% among 290,000; AID 1527; inhibition, % at 5.6 µM; purified VIM-2, nitrocefin hydrolysis, epi-absorbance fluorescence;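 active = inhibition above the mean of all tested compounds plus 3 SD, cutoff set per screening run, cut at about 7.5% in these data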;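 note: red hydrolysis product quenches plate fluorescence so inhibitors raise well fluorescence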
BCLXL inh = inhibitors of human Bcl-xL; inhibition, % at 10.9 µM; hit rate 0.7% among 320,000; GST-Bcl-xL / FITC-Bim BH3 peptide fluorescence polarization;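 active = inhibition above the mean of all tested compounds plus 3 SD, cutoff set per campaign, cut at about 30% in these data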;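 note: inhibitors lower millipolarization by displacing the labeled peptide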
Target sequence (Q07817 whole entry, looked up): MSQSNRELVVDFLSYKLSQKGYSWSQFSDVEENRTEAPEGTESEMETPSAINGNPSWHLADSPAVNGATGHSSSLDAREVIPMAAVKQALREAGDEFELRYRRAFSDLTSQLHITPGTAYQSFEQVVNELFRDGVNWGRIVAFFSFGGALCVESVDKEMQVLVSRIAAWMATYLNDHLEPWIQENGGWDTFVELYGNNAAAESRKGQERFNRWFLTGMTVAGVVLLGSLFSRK
EBV gp42 block = blocks Epstein-Barr virus glycoprotein 42 binding | Q1HVG2 | Fluorescence polarization binding assay, mP read-out | inhibition, % (tested at 21.74 µM) | hit rate 0.42% among 220,000 | AID 1085; in the data active = inhibition above about 50%
Target sequence (Q1HVG2 whole entry, looked up): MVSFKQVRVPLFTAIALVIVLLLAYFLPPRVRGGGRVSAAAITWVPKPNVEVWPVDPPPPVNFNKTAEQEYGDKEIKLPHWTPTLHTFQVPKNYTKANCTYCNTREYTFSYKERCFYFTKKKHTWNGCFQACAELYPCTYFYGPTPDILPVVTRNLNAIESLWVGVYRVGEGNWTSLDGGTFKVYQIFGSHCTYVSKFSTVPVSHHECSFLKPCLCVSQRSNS
MEX-5 binding = C. elegans MEX-5 TCR-2 RNA binding activity | MEX-5/FITC-TCR2 RNA binding, fluorescence polarization; hits give low values | activity score (negative = inhibition of binding), % at 10 µM | hit rate 0.38% among 300,000;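 active = inhibition past about -25% in most replicates, and total fluorescence under double the plate's negative control median, limit read from the data; inconclusive = replicates evenly split on the limit, or fluorescence at least double controls; inactive = too little inhibition in most replicates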
GLD-1 RNA inh = GLD-1-TGE RNA interaction inhibition (C. elegans); Q17339; purified GLD-1 + fluorescein TGE RNA, fluorescence polarization; inhibition, % at 5.96 µM; hit rate 0.44% among 320,000; AID 2280;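 active = percent inhibition above a per-plate cutoff, the plate mean of test compounds plus 3 SD, cut at about 30% in these data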
IMP-1 inh = blocks Pseudomonas aeruginosa IMP-1 metallo-beta-lactamase; purified IMP-1, nitrocefin hydrolysis, epi-absorbance fluorescence; inhibition, % at 5.6 µM; hit rate 0.45% among 290,000;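 active = inhibition above the mean plus 3 SD of all compounds in the same screening run, cut at about 4.5% in these data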
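Material – recombinant IMP-1 enzyme, purified · Amount – IMP-1 0.2 nM before substrate addition · Medium – HEPES buffer pH 7.1 with ZnSO4 and Brij 35 · Timing – 25 °C, 15 min preincubation, 25 min reaction · Measured by – plate fluorescence quenching by hydrolysis product, ex 480/em 530 nm · Read-out – percent enzyme inhibition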
Numbers stand for hits; i = inactive; ? = inconclusive; nt = no result shown. This is a sample that favours compounds with a hit; in the whole collection about 2.2% have one here.

SMILES	VIM-2 inh	BCLXL inh	EBV gp42 block	MEX-5 binding	GLD-1 RNA inh	IMP-1 inh
O=c1oc2ccccc2c2oc3cc(O)c(O)cc3c12	i	i	i	i	i	i
CC(=O)c1ccc(-c2ccc(C(=O)N(C)c3c(N)n(Cc4ccccc4)c(=O)[nH]c3=O)o2)cc1	nt	i	nt	i	i	nt
O=C(CCCn1c(=O)[nH]c2ccsc2c1=O)N1CCN(c2ccccn2)CC1	i	i	i	i	i	i
COc1ccc(C(=O)/C=C/Nc2cccc(O)c2)cc1	i	46	i	i	i	i
C=CCOc1ccc(/C=C2\SC(=Nc3cccnc3)NC2=O)cc1	i	64	i	i	i	i
O=C(O)CCCCCN1C(=O)/C(=C\c2ccc(-c3ccc(Cl)cc3)o2)SC1=S	i	i	i	i	i	i
O=[N+]([O-])c1ccc(-c2cn3nc(-c4ccccc4)c(-c4ccccc4)nc3n2)cc1	i	i	111	i	i	i
CN1CCc2c(sc(/N=C/c3ccco3)c2C(N)=O)C1	i	46	i	i	i	i
N#CC1=C2SCC(O)(c3ccccc3)N2C(=O)CC1c1cccs1 (stereo not drawn)	i	36	i	nt	i	i
Cc1c(/C=N\NC(=O)c2cccc(F)c2)cnn1C	i	i	i	i	i	i
CCc1ccccc1N1CC(C(=O)N2Cc3ccccc3CC2C(N)=O)CC1=O (stereo not drawn)	nt	nt	nt	nt	i	nt
COC(=O)c1cc2c(C)c(C)c3ccccn3c-2c1C(=O)OC	i	112	50	?	86	i
CS(=O)(=O)Nc1ccc(C(=O)NCCc2ccccc2)cc1	i	144.7	i	i	i	i
Cc1cc(-c2nn(C)c(=O)c3ccccc23)cc(C)c1O	9.2	i	i	i	i	i
Oc1ccccc1N=Cc1c(O)ccc2oc3c(c12)CCCC3	i	i	i	i	38	i
CN(C)CCCN1C(=O)c2cccc3cccc(c23)C1=O	7.8	i	nt	i	i	i
CCOC(=O)c1cnc2c(OC)cccc2c1NCc1cccnc1	11	i	i	i	i	i
O=C1NC(=O)c2cc(Br)cc3cccc1c23	i	i	i	i	i	i
O=C1c2ccccc2-c2c1cccc2C(=O)N1CCN(C(=O)c2ccco2)CC1	i	i	i	i	i	i
O=C(COC(=O)CCC(=O)c1cccs1)NC(=O)c1ccc(OC(F)F)cc1	i	i	i	i	i	4.8
CC(C)C[C@H]1CN=C(Nc2ccccc2)N1CCC(C)c1ccccc1 (stereo partly drawn)	nt	i	nt	nt	i	nt
COc1cc(OC)cc(-c2n[nH]c(=S)n2-c2ccc3c(c2)OCCO3)c1	8.1	i	i	i	i	i
CCCc1cc(=O)[nH]c(SCC(=O)N2CCCC2=O)n1	nt	i	nt	i	i	nt
CCOC(=O)c1cnc(COc2ccc(OC)cc2)[nH]c1=O	i	i	i	i	i	i
CC1CCN(c2nc3ccccc3nc2C(C#N)C(=O)NC2CCCCC2)CC1 (stereo not drawn)	nt	i	nt	-29	i	nt
SMILES	VIM-2 inh	BCLXL inh	EBV gp42 block	MEX-5 binding	GLD-1 RNA inh	IMP-1 inh
C=CCN(C(=O)Cc1cccs1)c1nc(-c2ccc(S(C)(=O)=O)cc2)cs1	i	i	nt	i	i	5.3
CCC(C)Nc1nc2ccccc2n2c(C)nnc12 (stereo not drawn)	i	i	nt	i	i	i
CCOC(=O)c1nnn(CC(=O)NC(=O)Nc2ccccc2)c1C(=O)OCC	i	53.2	i	i	i	i
C[N+](C)(C)c1ccc(/C=N/Nc2nc(Cl)c(C#N)c(Cl)c2Cl)cc1	10	i	i	i	i	i
O=C(NCCN1C(=O)S/C(=C\c2ccccc2F)C1=O)C1=COCCO1	nt	i	nt	i	i	nt
C[C@@H]1CN(c2c(F)c(F)c3c(=O)c(C(=O)O)cn(C4CC4)c3c2F)C[C@H](C)N1	i	nt	nt	i	nt	i
O=C(CN1CCN(C(=O)c2ccco2)CC1)N1CCc2[nH]c3ccccc3c2C1	i	36	i	i	i	i
CCOc1ccc(S(=O)(=O)N(CC)CC(=O)NC2CC2)cc1	i	i	nt	i	i	i
CC(OC(=O)c1ccccc1NCCO)C(=O)NCC(=O)Nc1ccc(F)c(F)c1F (stereo not drawn)	i	i	nt	i	i	i
NC(=O)c1cc2ccc(O)cc2oc1=NCc1ccccc1	i	129.4	107.9	?	94.8	i
O=Cc1c(Sc2ccccc2)nc2ccccn2c1=O	i	i	i	i	i	i

Source: PubChem BioAssay (several laboratories)
